According to ChEMBL document CHEMBL3120063, “Identification of chromomoric acid C-I as an Nrf2 activator in Chromolaena odorata” (J Nat Prod, 2014):
pIC50: −log10 of the molar value. The source made the active and inactive calls. The rule behind the calls is not given here.

Experiments:
HEK293 = assay: Inhibition of NF-kappaB (unknown origin) expressed in HEK293 cells co-expressing luc gene at 30 uM after 30 mins by luciferase reporter gene assay; format: cell-based; conditions: Homo sapiens
Procedure, shortened: (§1)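 HEK293/NF-κB-luc cells were stained 1 h with 2 μM Cell Tracker Green CMFDA, seeded at 4×10⁴ cells/well overnight, and pretreated 30 min with compound, 0.1% DMSO, or 5 μM parthenolide (positive control). They were then stimulated with 2 ng/mL TNF-α for 4 h and lysed; luminescence (NF-κB) and fluorescence (cell count) were read. n = 3.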

[1] = target: T1, Nuclear factor erythroid 2-related factor 2 (Homo sapiens) (UniProt Q16236); assay: Activation of Nrf2 (unknown origin) expressed in CHO-ARE luc cells at 10 to 30 uM after 18 hrs by luciferase reporter gene assay; format: cell-based
T1 sequence (whole entry): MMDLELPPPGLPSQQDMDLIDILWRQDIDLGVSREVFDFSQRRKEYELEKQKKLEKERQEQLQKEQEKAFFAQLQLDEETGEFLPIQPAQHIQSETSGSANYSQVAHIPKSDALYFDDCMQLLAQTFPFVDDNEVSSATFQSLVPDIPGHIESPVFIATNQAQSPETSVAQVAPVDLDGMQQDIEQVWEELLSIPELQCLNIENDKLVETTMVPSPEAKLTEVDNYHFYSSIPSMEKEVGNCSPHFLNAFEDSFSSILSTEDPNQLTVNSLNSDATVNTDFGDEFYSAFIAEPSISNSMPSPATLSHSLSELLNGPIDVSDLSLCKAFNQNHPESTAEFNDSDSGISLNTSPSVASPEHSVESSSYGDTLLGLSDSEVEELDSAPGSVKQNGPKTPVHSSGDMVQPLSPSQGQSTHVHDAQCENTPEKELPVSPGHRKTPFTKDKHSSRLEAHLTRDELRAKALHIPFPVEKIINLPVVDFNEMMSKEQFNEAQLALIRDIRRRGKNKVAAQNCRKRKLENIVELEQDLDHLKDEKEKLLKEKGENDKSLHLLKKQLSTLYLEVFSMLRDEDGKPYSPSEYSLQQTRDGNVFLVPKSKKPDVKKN
Procedure, shortened: (§2)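 CHO-ARE-Luc cells, kept in DMEM with 10% FCS, 2 mM glutamine and 4 μg/mL puromycin, were exposed to test agents for 18 h. 0.1% DMSO served as vehicle and 100 nM CDDO-IM as positive control. Luciferase was normalized to cell count (Cell Tracker Green CMFDA) and expressed as fold of DMSO control. Three independent experiments, means + SD. CD = concentration doubling the vehicle response.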

[2] = Inhibition of NF-kappaB (unknown origin) expressed in HEK293 cells co-expressing luc gene after 30 mins by luciferase reporter gene assay; format: cell-based; conditions: Homo sapiens, HEK293, 0.5 h; procedure, shortened: as §1
[3] = target: T1, Nuclear factor erythroid 2-related factor 2 (Homo sapiens); assay: Activation of Nrf2 (unknown origin) expressed in CHO-ARE luc cells at 10 uM after 18 hrs by luciferase reporter gene assay; format: cell-based; procedure, shortened: as §2
VSMC [4] = assay: Antiproliferative activity against human VSMC assessed as inhibition of PDGF-induced cell proliferation at 2 to 5 uM incubated for 30 mins prior to PDGF challenge measured after 48 hrs by resazurin-mediated fluorescence assay; format: functional
Procedure, shortened: (§3)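 Quiescent (serum-starved) VSMC were pretreated 30 min with 0.1% DMSO, compound, or 10 μM tin protoporphyrin IX (HO-1 inhibitor) as indicated, then stimulated 48 h with 20 ng/mL PDGF. After a PBS wash, cells were given 10 μg/mL resazurin in serum-free medium for 45 min; resorufin fluorescence read at ex 535/em 590 nm. Three independent experiments.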

[5] = target: T1, Nuclear factor erythroid 2-related factor 2 (Homo sapiens); assay: Activation of Nrf2 (unknown origin) expressed in CHO-ARE luc cells at 5.2 uM after 18 hrs by luciferase reporter gene assay relative to vehicle-treated control; format: cell-based; procedure, shortened: as §2
[6] = target: T2, Nuclear factor erythroid 2-related factor 2 (Mus musculus) (UniProt Q60795); assay: Activation of Nrf2 in wild type mouse embryonic fibroblasts assessed as induction of HO-1expression after 18 hrs by immunoblotting analysis
T2 sequence (whole entry): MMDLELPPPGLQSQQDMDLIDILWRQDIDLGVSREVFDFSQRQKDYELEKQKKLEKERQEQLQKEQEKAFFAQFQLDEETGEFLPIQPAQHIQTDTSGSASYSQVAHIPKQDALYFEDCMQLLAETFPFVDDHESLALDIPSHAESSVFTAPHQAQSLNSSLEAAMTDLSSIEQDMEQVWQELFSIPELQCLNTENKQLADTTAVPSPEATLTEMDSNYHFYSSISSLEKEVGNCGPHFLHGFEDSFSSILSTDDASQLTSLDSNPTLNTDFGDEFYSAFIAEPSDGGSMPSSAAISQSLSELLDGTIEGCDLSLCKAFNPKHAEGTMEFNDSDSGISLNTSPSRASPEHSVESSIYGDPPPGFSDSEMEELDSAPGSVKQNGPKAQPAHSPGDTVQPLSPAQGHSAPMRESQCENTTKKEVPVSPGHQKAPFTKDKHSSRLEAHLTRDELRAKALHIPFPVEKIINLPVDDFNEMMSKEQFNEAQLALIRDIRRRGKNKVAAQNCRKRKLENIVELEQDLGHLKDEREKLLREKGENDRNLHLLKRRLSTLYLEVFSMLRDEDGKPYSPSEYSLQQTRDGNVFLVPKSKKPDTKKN
Procedure, shortened: (§4)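 MEF (WT and isogenic Nrf2−/−) or VSMC were seeded at (3–4) × 10⁵ cells/well and treated next day with 0.1% DMSO or compound for 18 h. Total lysates were run on SDS-PAGE and immunoblotted for HO-1, with actin as loading control. HO-1/actin by densitometry relative to vehicle (set at 1). Three independent experiments.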

[7] = target: T1, Nuclear factor erythroid 2-related factor 2 (Homo sapiens); assay: Activation of Nrf2 (unknown origin) expressed in CHO-ARE-Luc cells after 18 hrs by luciferase reporter gene assay in presence of GSH; format: cell-based
Procedure, shortened: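 ARE-luciferase assay in CHO-ARE-Luc cells with the medium supplemented with 2 mM glutathione before compound addition. Luciferase read 18 h later, normalized to cell count and given as fold of 0.1% DMSO control. CDDO-IM 100 nM as positive control. Three independent experiments.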

[8] = target: T2, Nuclear factor erythroid 2-related factor 2 (Mus musculus); assay: Activation of Nrf2 in mouse Nrf2 deficient embryonic fibroblasts assessed as induction of HO-1expression at 10 uM after 18 hrs by immunoblotting analysis; procedure, shortened: as §4
[9] = Cytotoxicity against human VSMC at 2 to 5 uM after 48 hrs by LDH assay
Procedure, shortened: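 Quiescent VSMC were treated with compound for 48 h. LDH release, measured with a nonradioactive CytoTox kit, was taken as readout of membrane integrity. Three independent experiments, 0.1% DMSO vehicle.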

[10] = target: T1, Nuclear factor erythroid 2-related factor 2 (Homo sapiens); assay: Activation of Nrf2 in human VSMC assessed as induction of HO-1 expression at 3 uM after 18 hrs by immunoblotting analysis; procedure, shortened: as §4
VSMC [11] = assay: Antiproliferative activity against human VSMC assessed as inhibition of PDGF-induced cell proliferation at 5 uM incubated for 30 mins prior to PDGF challenge measured after 48 hrs by resazurin-mediated fluorescence assay in presence of protoporphyrin 9; format: functional; procedure, shortened: as §3
[12] = target: T1, Nuclear factor erythroid 2-related factor 2 (Homo sapiens); assay: Activation of Nrf2 (unknown origin) expressed in CHO-ARE-Luc cells after 18 hrs by luciferase reporter gene assay; format: cell-based; procedure, shortened: as §2

CC/C=C\CC1C(=O)C=C/C1=C\CCCCCCC(=O)O (stereo not drawn)
inhibition (HEK293): Active

COc1ccc(-c2cc(=O)c3c(O)c(OC)c(OC)cc3o2)cc1
Activity [1]: inactive

COc1ccc(-c2cc(=O)c3c(OC)c(OC)c(OC)cc3o2)cc1
Activity [1]: inactive

COc1cc(O)c2c(=O)c(O)c(-c3ccc(OC)c(O)c3)oc2c1
Activity [1]: inactive

COc1ccc([C@@H]2CC(=O)c3c(cc(OC)c(OC)c3O)O2)cc1OC
Activity [1]: inactive

CC/C=C\C=C1\C(=O)C=C[C@@H]1CCCCCCCC(=O)O
pIC50 [2]: 5.16
Activity [3]: Active
inhibition (VSMC [4]): Active
fold change (FC) [5]: 2
Activity [6]: Dose-dependent effect
Activity [7]: inactive
Activity [8]: Active
Activity [9]: Non-toxic
Activity [10]: Active
Activity (VSMC [11]): inactive

COc1ccc(-c2oc3cc(O)c(OC)c(O)c3c(=O)c2O)cc1
Activity [1]: inactive

CCCCC/C=C/C=C1/C(=O)C=C[C@@H]1C/C=C\CCCC(=O)O
Activity [12]: Dose-dependent effect

CC/C=C\C=C1/C(=O)C=C[C@@H]1CCCCCCCC(=O)O
inhibition (HEK293): Active

CC/C=C\CC1C(=O)C=C/C1=C/CCCCCCC(=O)O (stereo not drawn)
inhibition (HEK293): Active

COc1ccc([C@@H]2CC(=O)c3c(cc(O)c(OC)c3O)O2)cc1O
Activity [1]: inactive

COc1ccc(-c2cc(=O)c3c(O)c(OC)c(O)cc3o2)cc1
Activity [1]: inactive

COc1ccc(-c2cc(=O)c3c(O)cc(O)cc3o2)cc1
Activity [1]: inactive

COc1ccc(-c2oc3cc(O)cc(O)c3c(=O)c2O)cc1
Activity [1]: inactive

O=c1c(O)c(-c2ccc(O)cc2)oc2cc(O)cc(O)c12
Activity [1]: inactive

O=C1C[C@@H](c2ccc(O)cc2)Oc2cc(O)cc(O)c21
Activity [1]: inactive

CC/C=C\C[C@H]1C(=O)C=C[C@@H]1CCCCCCCC(=O)O
inhibition (HEK293): Active

COc1cc(O)c2c(c1)O[C@H](c1ccc(O)cc1)[C@@H](O)C2=O
Activity [1]: inactive

COc1ccc([C@@H]2CC(=O)c3c(O)cc(O)cc3O2)cc1O
Activity [1]: inactive
